# Rows were chosen to be rich in hits. Some 1.5% of all compounds tested hit in one or more screens of this group.
# DNMT1 inh – DNMT1 (human) enzyme inhibition. P26358. DNMT1 molecular beacon, Hinp1I cleavage, fluorescence. inhibition (reported as % activation of signal), % at 10 µM. 360,000 tested, 0.83% active. AID 588458
# NSD2 inh – NSD2 (human) methyltransferase inhibition; O96028; NSD2 peptide methylation, AlphaScreen, 120 min; inhibition, % at 12.5 µM; 310,000 tested, 0.54% active
# HCV NS3 hel inh – HCV NS3 helicase inhibition; 290,000 tested, 0.56% active; inhibition, % at 10.9 µM; AID 1800; NS3 helicase DNA unwinding, Cy5 molecular beacon fluorescence;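 active = inhibition above the mean of all tested compounds plus 3 SD, set per campaign, cut at about 35% in these data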;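 note: 0% = DMSO wells and 100% = thioflavine S control wells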
#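 System: Hepatitis C virus NS3 helicase domain fragment enzyme | Reagent: Annealed dual-labelled DNA beacon duplex, ATP-started | Compound dosing: 10.9 µM single point, 0.8% DMSO | Incubation: 1 h reaction at 25 °C, ATP-initiated | Technique: Cy5 fluorescence | Evaluation: Percent inhibition from t60/t0 fluorescence ratio | Benchmarks: Low DMSO, high thioflavine S at 110 µM | Replication: Singlicate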
# Casp6 inh – inhibitors of human caspase-6; P55212; purified caspase-6, Z-VEID-R110 cleavage fluorescence; inhibition, % at 12.5 µM; 350,000 tested, 0.53% active; AID 686996;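 active = mean inhibition across replicates at least about 35%, with every replicate also reaching that limit, limit read from the data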;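 note: 0% = median of neutral control wells and 100% = no fluorescence left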
# Starred values were filed as active, the others as inactive; / = not tested or not shown. Cut-off read from the data, not from the text of the source, unless noted: active = inhibition above about 50%; inactive = the rest.
SMILES,DNMT1 inh,NSD2 inh,HCV NS3 hel inh,Casp6 inh
O=C1C=C(Nc2ccc(F)cc2)c2ccccc2C1=O,54*,6,/,40*
O=C(C[C@@H]1CC[C@@H]2[C@H](COC[C@@H](O)CN2CC2CCCCC2)O1)NCC1CC1,/,/,/,3
O=C1CCc2cc(Br)ccc2O1,5,/,/,45*
COc1cc(OC)c(OC)cc1CN1CCSCC1,4,-2,-5,36*
O=C(O)Cn1nc2c3c(cccc3c1=O)-c1ccccc1-2,2,-3,12,2
O=C(O)C[C@H]1CC[C@@H]2[C@H](COC[C@@H](O)CN2S(=O)(=O)c2ccc(Oc3ccccc3)cc2)O1,/,/,/,10
CC(=O)N(C)C[C@@H]1Oc2cc(-c3cccnc3)ccc2S(=O)(=O)N([C@@H](C)CO)C[C@@H]1C,/,/,/,-5
COc1cc(CC2COC(c3ccc(O)c(OC)c3)C2COC(C)=O)ccc1O (stereo not drawn),63*,/,/,58*
N#C/C(=C\c1ccc(OCc2ccc(Cl)cc2)cc1)C(=O)Nc1cccc(C(=O)O)c1,62*,/,-6,8
Cc1ccc(C(=O)O)cc1N1C(=O)c2cccc3c([N+](=O)[O-])ccc(c23)C1=O,60*,49,24,42*
O=C(O)c1cc(-c2ccc(/C=C3/SC(=S)N(Cc4ccccc4)C3=O)o2)ccc1Cl,83*,46,23,51*
C#CCN1C(=O)S/C(=C\c2ccc(-c3ccc(C(=O)O)cc3C)o2)C1=O,79*,12,31,58*
O=C1c2ccccc2C(=O)c2c(O)c(O)cc(O)c21,79*,/,/,41*
Nc1cc2c3c(cccc3c1)C(=O)N(CCN1CCCC1)C2=O,51*,13,-3,-9
O=C(CNc1cccc(S(=O)(=O)N2CCCC2)c1)Nc1cccc(Br)c1,-2,1,/,44*
Nc1nnnn1/N=C/c1cc(Cl)cc(Cl)c1O,-3,0,6,1
Cc1ccc(-c2n[nH]c(=S)n2/N=C/C=C/c2ccccc2[N+](=O)[O-])cc1,-2,-3,0,/
C[C@H](CO)N1C[C@H](C)[C@H](CN(C)Cc2ccc(C(F)(F)F)cc2)Oc2ccc(NC(=O)NC3CCCCC3)cc2CC1=O,/,/,/,2
Nc1cc(C(Cl)=C(Cl)Cl)c(S(N)(=O)=O)cc1S(N)(=O)=O,5,/,/,76*
NS(=O)(=O)c1ccc(N=Nc2c(=O)[nH]n3c(=O)c4c([nH]c23)CCCC4)cc1,0,17,11,/
COc1ccc(NC(=O)Nc2ccc3c(c2)[C@@H]2C[C@@H](CC(=O)NCC4CC4)O[C@H](CO)[C@@H]2O3)cc1,/,/,/,1
C[C@H]1CN([C@@H](C)CO)S(=O)(=O)c2ccc(C#CC3CC3)cc2O[C@@H]1CN(C)Cc1ccccc1,/,/,/,0
COC1=CC(=O)C(C2CC(=O)c3c(O)cc(O)cc3O2)=CC1=O (stereo not drawn),1,15,/,44*
O=C(O)CCN1C(=O)/C(=C\c2cccc(OCC(=O)Nc3ccc(Cl)cc3)c2)SC1=S,-2,-2,6,13
O=C(O)CC1S/C(=N/N=C/c2ccc(-c3ccc(Cl)c([N+](=O)[O-])c3)o2)NC1=O (stereo not drawn),25,3,18,35*
SMILES,DNMT1 inh,NSD2 inh,HCV NS3 hel inh,Casp6 inh
CC(C)c1ccc(S(=O)(=O)/N=C2\C=C(NS(=O)(=O)c3ccccc3)C(=O)c3ccccc32)cc1,-21,112*,-7,22
Cc1ccc(S(=O)(=O)N(C)C[C@H]2OCCCC[C@H](C)Oc3ccc(NS(C)(=O)=O)cc3C(=O)N([C@@H](C)CO)C[C@H]2C)cc1,/,/,/,0
C[C@@H]1CN([C@@H](C)CO)C(=O)c2cc(NS(=O)(=O)c3ccc(Cl)cc3)ccc2O[C@@H](C)CCCCO[C@H]1CN(C)C,/,/,/,0
CCOc1ccc(Cl)cc1CNc1nnnn1CC,-1,0,4,0
CCCn1cc(C(CC(=O)O)C(=O)O)c2ccccc21 (stereo not drawn),2,14,-2,/
Cc1ccc(/C=C2/NC(=O)N(Cc3ccccc3)C2=O)o1,-7,1,23,/
CCOc1ccc(N(CC(=O)Nc2cc(Cl)ccc2C)S(C)(=O)=O)cc1,3,-3,-6,57*
O=C(CSc1nnc(Nc2ccccc2F)s1)NC(=O)CN1CCCC1=O,45,4,/,42*
Clc1ccc2c(N/N=C/c3ccccc3Br)ccnc2c1,28,-5,-3,-1
O=C(CCCn1c(=S)[nH]c2cc3c(cc2c1=O)OCO3)N1CCN(c2ccc(F)cc2)CC1,-3,1,5,/
C[C@@H]1CN([C@H](C)CO)C(=O)c2cc(-c3ccc(F)cc3)cnc2O[C@@H]1CN(C)CC1CCCC1,/,/,/,-2
C[C@@H]1CN([C@@H](C)CO)C(=O)c2cccc(NC(=O)Nc3cccc4ccccc34)c2O[C@H]1CN(C)CC1CC1,/,/,/,38*
O=C(C[C@@H]1CC[C@H]2[C@@H](COC[C@H](O)CN2C(=O)c2ccccc2F)O1)N1CCOCC1,/,/,/,-2
COc1cccc(-c2ccc(CC[C@H]3O[C@H]4CC[C@H](CO)O[C@H]4C[C@@H]3NC(=O)c3cnccn3)cc2)c1,/,/,/,4

# Source: PubChem
